Test results reported in paper PMC10500652 (ACS Omega, 2023).

How the values were obtained:
Ct-DNA [1] = conditions: value reported in the literature; cited from earlier work
MCF-7 = assay: MTT cytotoxicity assay, MCF-7; assay type: cell-based, human; conditions: for IC50: read-out: IC50 MCF 7, MTT, 48 h incubation; for selectivity factor MCF-7: ratio of IC50 HEK-293 / MCF-7
Outline: (§1)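 Cells kept in DMEM with 10% FBS, 1% nonessential amino acids and 1% antibiotic-antimycotic at 37 °C, 95% humidity, CO2, and trypsinised at 80% confluence. Seeded 1 × 10^4 cells/well, grown 24 h, then exposed to test compound. MTT read-out at 570 nm, in triplicate. % growth inhibition = 100 − (AD × 100/AB), against vehicle wells.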

HeLa = assay: MTT cytotoxicity assay, HeLa; assay type: cell-based, human; conditions: for IC50: read-out: IC50 HeLa, MTT, 48 h incubation; for selectivity factor HeLa: ratio of IC50 HEK-293 / HeLa
Outline: as §1

U87MG = assay: MTT cytotoxicity assay, U87MG; assay type: cell-based, human; conditions: for IC50: read-out: IC50 U87MG, MTT, 48 h incubation; for selectivity factor U87MG: ratio of IC50 HEK-293 / U87MG
Outline: as §1

MCF-7 cells [2] = assay: Apoptosis, Annexin V FITC/PI assay; assay type: cell-based, human; conditions: 15 μM, 24 h
HEK293 = assay: MTT cytotoxicity assay, HEK293; assay type: cell-based, human; conditions: read-out: IC50 HEK293, 48 h incubation, normal cell line
Outline: as §1

MCF-7 cells [3] = assay: Cell cycle analysis; assay type: cell-based, human; conditions: 8 μM, 24 h
Outline: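 MCF-7 cells (1 × 10^6) grown 24 h, exposed to test compound in medium 24 h, then harvested by centrifugation. Fixed at 4 °C overnight and washed twice with cold PBS. Stained 15 min in the dark with 0.05 mg/ml PI plus 0.05 mg/ml RNaseA in sheath fluid. DNA content measured by flow cytometry to give percentage of cells in each cycle phase.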

[4] = Molar conductivity measurement; assay type: physicochemical; conditions: for molar conductance ^M in 10% DMSO: 10% aqueous DMSO; for molar conductance ^M in DMSO: pure DMSO
Outline: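 Conductivity of test compound at 3 × 10^-5 M in DMSO and in aqueous DMSO, measured with a conductivity meter of cell constant 1.0 cm^-1.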

Solubility = assay type: physicochemical
Ct-DNA [5] = assay: Ethidium bromide displacement; assay type: binding, calf; conditions: for KSV, Stern–Volmer quenching constant: EtBr–Ct-DNA adduct
Outline: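 EtBr–Ct-DNA adduct (EtBr 8 μM) titrated with test compound at 5–60 μM; drop in EtBr emission followed. KSV from linear Stern–Volmer fit of I0/I vs [complex]. Kapp from the concentration giving 50% quenching: Kapp × [compound]50 = KEtBr × [EtBr], with KEtBr 1.0 × 10^7 M^-1.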

Ct-DNA [6] = assay: Ct-DNA binding by UV absorption titration; design: species or system calf; conditions: on titration with Ct-DNA, Tris-HCl/NaCl buffer
Outline: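 UV absorbance titration: Ct-DNA (purity checked by OD 260/280) added stepwise from stock to test compound held fixed at 20 μM in 5 mM Tris-HCl/50 mM NaCl. Intrinsic binding constant Kb from slope/intercept of linear fit. Hypochromicity %H = (A0 − AF)/A0 × 100, AF taken when absorbance stops changing.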

BSA = BSA (Bos taurus, UniProt P02769); assay: BSA binding, tryptophan emission quenching; design: species or system bovine; conditions: for KBSA, Stern–Volmer quenching constant: BSA fluorescence at 340 nm; for K, binding constant with BSA / n, number of binding sites: Scatchard plot; for kq, quenching rate constant: from KBSA and τ0 = 1 × 10^–8 s
Outline: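 BSA prepared at 2 × 10^-6 M in Tris-HCl/NaCl buffer and titrated with increasing amounts of aqueous test compound. Mixed gently 5 min after each addition; tryptophan emission read at 340 nm with excitation at 295 nm. KBSA from Stern–Volmer plot of I0/I vs [complex]; kq = KBSA/τ0 with τ0 1 × 10^-8. K and n from log((I0−I)/I) vs log[Q].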

[7] = Fluorescence quantum yield; assay type: physicochemical; conditions: relative to quinine sulfate; 0.1% DMSO buffer solution, pH 7.2
Outline: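 Relative emission quantum yield against quinine sulfate in H2SO4 (excitation 350 nm, emission 452 nm, ΦR 0.50). Calculated from integrated emission peak area, absorbance at λmax and refractive indices of sample and reference solvents.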

[8] = Lipophilicity, n-octanol/water partition coefficient by shake-flask method; assay type: physicochemical; conditions: UV detection
Outline: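 Shake-flask partition: test compound dissolved in octanol/water and shaken 24 h. Phases separated by settling over 30 min or centrifuging 5000 rpm for 20 min, collected without cross-contamination. Compound in each phase quantified by UV-vis at room temperature. log Po/w = log([octanol]/[aqueous]); mean of three independent experiments.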

Sequence of BSA (P02769 25-607): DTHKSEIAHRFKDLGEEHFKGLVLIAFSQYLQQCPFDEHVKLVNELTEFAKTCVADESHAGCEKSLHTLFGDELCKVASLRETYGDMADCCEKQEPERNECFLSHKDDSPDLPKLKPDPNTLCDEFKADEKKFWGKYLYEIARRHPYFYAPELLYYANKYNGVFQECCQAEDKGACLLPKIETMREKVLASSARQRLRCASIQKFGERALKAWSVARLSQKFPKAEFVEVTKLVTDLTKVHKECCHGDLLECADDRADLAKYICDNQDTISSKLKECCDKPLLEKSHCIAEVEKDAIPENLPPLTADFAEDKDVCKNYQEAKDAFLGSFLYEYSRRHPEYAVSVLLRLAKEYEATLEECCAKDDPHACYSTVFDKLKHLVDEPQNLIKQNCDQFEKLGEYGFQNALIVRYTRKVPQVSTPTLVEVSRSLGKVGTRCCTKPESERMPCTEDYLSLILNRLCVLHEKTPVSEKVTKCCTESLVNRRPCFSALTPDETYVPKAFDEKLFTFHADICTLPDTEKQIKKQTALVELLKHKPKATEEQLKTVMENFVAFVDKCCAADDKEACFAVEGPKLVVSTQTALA

Compound | IC50 (MCF-7) | IC50 (HeLa) | IC50 (U87MG) | IC50 (HEK293) | selectivity factor MCF-7 (MCF-7) | selectivity factor HeLa (HeLa) | molar conductance ^M in 10% DMSO [4] | molar conductance ^M in DMSO [4] | solubility in water / aqueous medium (Solubility) | selectivity factor U87MG (U87MG) | KSV, Stern–Volmer quenching constant (Ct-DNA [5]) | Δε, change in molar absorptivity (Ct-DNA [6]) | KBSA, Stern–Volmer quenching constant (BSA) | K, binding constant with BSA (BSA) | n, number of binding sites (BSA) | kq, quenching rate constant (BSA) | quantum yield (ϕf) [7] | also measured
CC[n+]1c(-c2ccccc2)c2cc(N)ccc2c2ccc(N)cc21 [EtBr, Ethidium bromide] | – | – | – | – | – | – | – | – | – | – | – | – | – | – | – | – | – | KEtBr, binding constant of EtBr to DNA (Ct-DNA [1]): 1.0 × 10^7 M^–1
N.N.[Cl][Pt][Cl] [cisplatin, cis-diamminedichloroplatinum(II), reference compound] | 20.1 ± 1.6 µM | 16.4 ± 0.16 µM | 16.9 ± 2.1 µM | 34.8 µM | – | – | – | – | – | – | – | – | – | – | – | – | – | early apoptosis (MCF-7 cells [2]): 12.00%; late apoptosis (MCF-7 cells [2]): 32.04%; necrotic cells (MCF-7 cells [2]): 3.12%
COc1cc2c(c(OC)c1OC)-c1ccc(OC)c(=O)cc1[C@@H](NC(C)=O)CC2 [colchicine] | – | – | – | – | – | – | – | – | – | – | – | – | – | – | – | – | – | G0/G1 phase cells (MCF-7 cells [3]): 54.11%; G2/M phase cells (MCF-7 cells [3]): 34.60%; S phase cells (MCF-7 cells [3]): 8.30%; sub-G0 phase cells (MCF-7 cells [3]): 0.64%
[(η^5-Cp*)Ir^IIICl(K^2-N,N-2(2-(4-(4-(Pyridin-2-yl)-1H-1,2,3-triazol-1-yl)butoxy)phenyl)benzo[d]thiazole)]Cl [Complex 7b] | 40.9 ± 1.8 µM | 15.8 ± 0.7 µM | > 100 µM | > 100 µM | 2.45 | 6.31 | 26 S cm^2 mol^–1 | 5 S cm^2 mol^–1 | very good solubility in aqueous medium | 1 | 4 × 10^3 M^–1 | 46.66% | 0.201 × 10^6 M^–1 | 0.057 × 10^6 M^–1 | 1.33 | 2.01 × 10^13 M^–1 s^–1 | 0.0004 | Kapp, apparent DNA-binding constant (Ct-DNA [5]; 50% quenching, [EtBr] = 8 μM, [DNA] = 120 μM): 0.14 × 10^7 M^–1
[Re^I(CO)3Cl(K^2-N,N-2-(2-(4-(4-(Pyridin-2-yl)-1H-1,2,3-triazol-1-yl)butoxy)phenyl)benzo[d]thiazole)] [Complex 7c] | 40.9 ± 1.4 µM | 19.4 ± 0.19 µM | 76 ± 3.5 µM | > 100 µM | 2.44 | 5.15 | 22 S cm^2 mol^–1 | 9 S cm^2 mol^–1 | poor solubility in water | 1.31 | 8.2 × 10^3 M^–1 | 27.12% | 0.296 × 10^6 M^–1 | 0.087 × 10^6 M^–1 | 1.21 | 2.9 × 10^13 M^–1 s^–1 | 0.0140 | log Po/w (n-octanol/water partition coefficient) [8]: 0.3180
